The text below walks through data of ChEMBL document CHEMBL3244072, “Synthesis and antiviral and enzymatic studies of certain 3-deazaguanines and their imidazolecarboxamide precursors” (J Med Chem, 1978).

The source made the active and inactive calls. The rule behind the calls is not given here.

Series [1] has as its system Human alphaherpesvirus 1. Put plainly: Antiviral activity against HSV1 infected in human KB cells assessed as inhibition of virus-induced cytopathic effect after 72 hrs relative to control. Type of series: functional, organism-based. In a few lines:
(§1)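 Cell monolayers (18-24 h) infected with 320 CCID50 of virus; compound added within 15 min at half-log dilutions from 1000 to 1 μg/mL. After 72 h at 37 °C, CPE and cytotoxicity scored microscopically (0-4). Virus rating = sum of (control CPE − treated CPE) over drug levels, halved at any level showing toxicity.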

The subject of series [2] is Human alphaherpesvirus 2. Put plainly: Antiviral activity against HSV2 infected in human KB cells assessed as inhibition of virus-induced cytopathic effect after 72 hrs relative to control. Format: functional, organism-based. In a few lines: as §1
Series [3] concerns Vaccinia virus. Put plainly: Antiviral activity against Vaccinia virus infected in human KB cells assessed as inhibition of virus-induced cytopathic effect after 72 hrs relative to control. Type of series: functional, organism-based. As to conditions: Orthopoxvirus vaccinia. In a few lines: as §1
Series [4] deals with Human respirovirus 3. In words: Antiviral activity against Parainfluenza virus 3 infected in human KB cells assessed as inhibition of virus-induced cytopathic effect after 72 hrs relative to control. Format: functional, organism-based. The method, boiled down: as §1
In series [5] the test system is KB. Put plainly: Antiviral activity against Rhinovirus type 13 infected in human KB cells assessed as inhibition of virus-induced cytopathic effect after 72 hrs relative to control. Type of series: functional, cell-based. As to conditions: Human rhinovirus A13. The method, boiled down: as §1
The test system of series [6] is Influenza B virus. Put plainly: Antiviral activity against Influenza B virus Lee infected in Swiss-Webster mouse assessed as host mean survival days at 100 mg/kg, po qd for 9 days. Format: functional, B/Lee/1940.
Series [7] concerns Influenza B virus. In words: Antiviral activity against Influenza B virus Lee infected in Swiss-Webster mouse assessed as host mean survival days at 50 mg/kg, po qd for 9 days. Format: functional, B/Lee/1940.
In series [8] the test system is Influenza B virus. Put plainly: Antiviral activity against Influenza B virus Lee infected in Swiss-Webster mouse assessed as host mean survival days at 12.5 mg/kg, po qd for 9 days. Type of series: functional, B/Lee/1940.
Series [9] concerns Ehrlich. In words: Inhibition of adenine nucleotide biosynthesis in mouse EAC assessed as [14C]hypoxanthine incorporation at 1 mM after 60 mins by TLC analysis. Format: functional. The note with it: 1 h. The method, boiled down:
(§2)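 Ehrlich ascites tumor cells (about 6 × 10^6 cells/mL) preincubated 20 min at 37 °C with or without 1 mM compound. [14C]hypoxanthine (55 μCi/μmol) then added to 0.1 mM final for 60 min. Label in adenine or guanine nucleotides of the acid-soluble fraction measured by TLC; inhibition calculated against untreated cells.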

Series [10] relates to Ehrlich. In words: Inhibition of guanine nucleotide biosynthesis in mouse EAC assessed as [14C]hypoxanthine incorporation at 1 mM after 60 mins by TLC analysis. Type of series: functional. The note with it: 1 h. In a few lines:
as §2

Series [11] deals with Candida albicans. Put plainly: Antimicrobial activity against Candida albicans at 0.4 umol/mL by broth microdilution method. Format: functional, organism-based. The method, boiled down: (§3)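 Broth dilution in defined medium against clinical isolates of each organism.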
For series [12], the system named is Epidermophyton floccosum. In words: Antimicrobial activity against Epidermophyton floccosum at 0.4 umol/mL by broth microdilution method. Format: functional, organism-based. The method, boiled down:
as §3

Series [13] concerns Microsporum canis. In words: Antimicrobial activity against Microsporum canis at 0.4 umol/mL by broth microdilution method. Type of series: functional, organism-based. In a few lines: as §3
In series [14] the test system is Pseudomonas aeruginosa. Put plainly: Antimicrobial activity against Pseudomonas aeruginosa at 0.4 umol/mL by broth microdilution method. Format: functional, organism-based. The method, boiled down:
as §3

For series [15], the system named is Staphylococcus aureus. In words: Antimicrobial activity against Staphylococcus aureus at 0.4 umol/mL by broth microdilution method. Type of series: functional, organism-based. In a few lines:
as §3

For series [16], the system named is Trichophyton mentagrophytes. Put plainly: Antimicrobial activity against Trichophyton mentagrophytes at 0.4 umol/mL by broth microdilution method. Format: functional, organism-based. The method, boiled down:
as §3

In series [17] the test system is KB. Put plainly: Antiviral activity against Adenovirus type 3 infected in human KB cells assessed as inhibition of virus-induced cytopathic effect after 72 hrs relative to control. Format: functional, cell-based. As to conditions: Human adenovirus 3. The method, boiled down:
as §1

Series [18] concerns Influenza B virus. In words: Antiviral activity against Influenza B virus Lee infected in Swiss-Webster mouse assessed as host mean survival days at 40 mg/kg, po qd for 9 days. Type of series: functional, B/Lee/1940.
The subject of series [19] is Influenza B virus. In words: Antiviral activity against Influenza B virus Lee infected in Swiss-Webster mouse assessed as host mean survival days at 10 mg/kg, po qd for 9 days. Format: functional, B/Lee/1940.
Series [20] deals with Influenza B virus. Put plainly: Antiviral activity against Influenza B virus Lee infected in Swiss-Webster mouse assessed as host mean survival days at 2.5 mg/kg, po qd for 9 days. Format: functional, B/Lee/1940.
The test system of series [21] is Escherichia coli. In words: Inhibition of Escherichia coli IMP dehydrogenase assessed as ratio of compound concentration for 50% inhibition of enzyme activity to 1.7 to 3 x 10^-5 M of substrate concentration. The method, boiled down:
(§4)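 Enzymes partially purified from Escherichia coli B. Substrate at 1.7-3.0 × 10^-5 M. Value is the ratio of inhibitor concentration giving 50% inhibition to substrate concentration.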

In series [22] the test system is Escherichia coli. Put plainly: Inhibition of Escherichia coli adenylosuccinate synthetase assessed as ratio of compound concentration for 50% inhibition of enzyme activity to 1.7 to 3 x 10^-5 M of substrate concentration. In a few lines: as §4
Series [23] addresses Bifunctional purine biosynthesis protein ATIC (Homo sapiens) (UniProt P31939). In words: Inhibition of Escherichia coli IMP cyclohydrolase (unknown origin) assessed as ratio of compound concentration for 50% inhibition of enzyme activity to 1.7 to 3 x 10^-5 M of substrate concentration. In a few lines:
as §4

The subject of series [24] is Mus musculus. Put plainly: Toxicity in Influenza B virus Lee infected Swiss-Webster mouse assessed as mortality at 100 mg/kg, po qd for 9 days. Type of series: organism-based. Further details: dose 100 mg/kg, route oral. The note with it: in vivo, 216 h.
Series [25] concerns Mus musculus. In words: Toxicity in Influenza B virus Lee infected Swiss-Webster mouse assessed as mortality at 50 mg/kg, po qd for 9 days. Format: organism-based. Also noted: dose 50 mg/kg, route oral. As to conditions: in vivo, 216 h.
Series [26] relates to Mus musculus. Put plainly: Toxicity in Influenza B virus Lee infected Swiss-Webster mouse assessed as mortality at 12.5 mg/kg, po qd for 9 days. The note with it: in vivo, 216 h. Format: organism-based. Further details: dose 12.5 mg/kg, route oral.
The test system of series [27] is Influenza B virus. In words: Antiviral activity against Influenza B virus Lee infected in Swiss-Webster mouse assessed as host mean survival days at 3.1 mg/kg, po qd for 9 days. Type of series: functional, B/Lee/1940.
Series [28] concerns Escherichia coli. Put plainly: Antimicrobial activity against Escherichia coli at 0.0025 to 0.125 umol/mL by broth microdilution method. Format: functional, organism-based. The method, boiled down: as §3

Chain of Bifunctional purine biosynthesis protein ATIC (Homo sapiens) (P31939 whole entry, looked up): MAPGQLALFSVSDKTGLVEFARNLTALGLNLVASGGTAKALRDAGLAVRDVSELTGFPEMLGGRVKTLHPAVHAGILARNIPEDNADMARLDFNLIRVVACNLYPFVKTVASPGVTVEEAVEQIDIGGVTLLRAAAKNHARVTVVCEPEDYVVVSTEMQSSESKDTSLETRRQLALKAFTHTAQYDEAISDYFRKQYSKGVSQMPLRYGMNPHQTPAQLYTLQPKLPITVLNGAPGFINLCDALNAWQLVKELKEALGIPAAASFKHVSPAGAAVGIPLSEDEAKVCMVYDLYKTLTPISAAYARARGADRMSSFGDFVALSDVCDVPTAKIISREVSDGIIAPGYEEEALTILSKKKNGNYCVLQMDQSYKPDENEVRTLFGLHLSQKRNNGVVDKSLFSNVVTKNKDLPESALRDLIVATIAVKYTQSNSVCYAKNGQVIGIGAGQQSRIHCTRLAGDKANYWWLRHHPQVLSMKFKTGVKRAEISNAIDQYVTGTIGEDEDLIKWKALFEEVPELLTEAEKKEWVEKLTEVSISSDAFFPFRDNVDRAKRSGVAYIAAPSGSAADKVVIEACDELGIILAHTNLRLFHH

Turning to `N#CCc1c(C(N)=O)ncn1[C@@H]1O[C@H](CO)[C@@H](O)[C@H]1O`, the result in [1] and in series [2] was Active. Besides, the result in [3], in [4], in series [5], in series [11], in series [12] and in series [13] was inactive. The outcome in series [14], in series [15] and in series [16] was inactive. The Time was greater than 0.3 days in [6], 0.118 days in series [7] and greater than 0.3 days in [8]. Further, the inhibition at 1000 µM amounted to 6% in series [9] and 11% in series [10].

With `Nc1cc2c(ncn2[C@@H]2O[C@H](CO)[C@@H](O)[C@H]2O)c(=O)[nH]1`, the result in [17], in series [1], in series [2], in [3], in series [4] and in series [5] was Active. Moreover, the Time is greater than 0.3 days in series [18], greater than 0.3 days in series [19] and 0.118 days in series [20]. Further, the inhibition at 1000 µM was found to be 24% in [9] and 38% in series [10]. Further, the result in [11], in series [12], in [13], in [14], in series [15] and in series [16] was inactive.

Take `NC(=O)c1ncn([C@@H]2O[C@H](COP(=O)(O)O)[C@@H](O)[C@H]2O)n1`: the results for the Ratio in series [21], in [22] and in series [23] were 0.016, 160 and 0.46, respectively.

Turning to `N#CCc1[nH]cnc1C(N)=O`, the outcome in series [17], in [1], in series [4] and in [5] was Active. For the same compound, the Activity entry in series [24], in series [25] and in [26] was “Non-toxic” throughout. In addition, the Time in [6] was 0.118 days; in series [7], greater than 0.3 days; in series [8], greater than 0.3 days; in series [27], 0.23 days. The inhibition at 1000 µM was 8% in [9] and 39% in [10]. Moreover, the outcome in series [11], in series [12], in [13], in [14], in [15] and in [16] was inactive.

`Nc1cc2[nH]cnc2c(=O)[nH]1` [DEZAGUANINE]: the outcome in [17], in [1], in series [2], in series [3], in series [4] and in series [5] was Active. For the same compound, the result in series [28] was Active. For the same compound, the values for the Time in series [18] and in series [19] were 0.23 days and greater than 0.3 days, respectively. The inhibition at 1000 µM turned out to be 20% in [9] and 40% in [10]. Besides, the outcome in series [11], in series [12], in [13], in series [14], in series [15] and in series [16] was inactive.
